Data: ChEMBL document CHEMBL1131232, “New azole antifungals. 3. Synthesis and antifungal activity of 3-substituted-4(3H)-quinazolinones” (J Med Chem, 1998)
≈ marks a conversion by molar mass, not a printed value.

Experiments:
[1] = In vitro for antifungal activity against 10 yeasts; format: functional; conditions: read-out: MIC
Outline: (§1)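 Agar dilution on Kimmig's agar with 0.5% glycerol, using ATCC strains or clinical isolates. Drug stocks were 800 μg/mL in 50% ethanol, tested as 2-fold dilutions from 80 to 0.03 μg/mL. Inocula were 10⁵ cfu/mL. […] Geometric means took >80 as 160 and ≤0.03 as 0.03.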

Candida albicans [2] = assay: Tested in vivo for anti-candida activity in mice model 1 (dose: 0.5 mg/kg, untreated group).; format: functional
Candida albicans [3] = assay: Tested in vivo for anti-candida activity in mice model 1 (dose:0.5 mg/kg, fluconazole-treated group); format: functional
[4] = In vitro antifungal activity against 6 filamentous fungi; format: functional; conditions: read-out: MIC; outline: as §1
Rattus norvegicus = assay: In vivo activity against disseminated aspergillosis (liver) in immunocompromized rat model at a dose of 2 mg/kg, bid, po; format: functional
Mus musculus [5] = assay: In vivo antifungal activity against murine candidosis model after peroral administration with 1 mg/Kg at various time intervals. (percent protection for 100% mortality with untreated group); format: functional
Outline: (§2)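 Groups of 10 male mice were infected iv with 0.2 mL of C. albicans at 2 to 8×10^7 cfu/mL. Drug was given orally as a suspension in 1% Tween + 0.2% carboxymethylcellulose at 1, 4 and 24 h post-infection; controls got vehicle only. Survival was scored on days 3, 5, 7 and 9. Read-out was % survival on the day all untreated controls died, or on the day all mice given fluconazole at the same dose died.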

Candida albicans [6] = assay: In vivo antifungal activity against murine candidosis model after peroral administration with 1 mg/kg at various time intervals. (percent protection for 100% mortality with fluconazole-treated group.); format: functional; conditions: route oral; outline: as §2
Mus musculus [7] = assay: (§3) In vivo antifungal activity against murine candidosis model after peroral administration with 0.5 mg/kg at various time intervals. (percent protection for 100% mortality with fluconazole-treated group.); format: functional; conditions: route oral; outline: as §2
Mus musculus [8] = assay: (§4) In vivo antifungal activity against murine candidosis model after peroral administration with 0.5 mg/kg at various time intervals. (percent protection for 100% mortality with untreated group); format: functional; conditions: route oral; outline: as §2
Candida albicans [9] = assay: The compound was tested in vitro for antifungal activity against Candida albicans.; format: functional; outline: as §1
Candida albicans [10] = assay: as §3; format: functional; conditions: route oral; outline: as §2
Candida albicans [11] = assay: as §4; format: functional; conditions: route oral; outline: as §2
[12] = Half-life in rats after iv administration; format: ADME, organism-based; conditions: rat, in vivo
Mus musculus [13] = assay: The compound was tested in vivo for anti-candida activity in mice model 2(dose :1 mg/kg,fluconazole-treated group); format: functional
Mus musculus [14] = assay: The compound was tested in vivo for anti-candida activity in mice model 2(dose: 1 mg/kg, untreated group).; format: functional
Candida albicans [15] = assay: In vivo antifungal activity against murine candidosis model after peroral administration with 2.5 mg/kg at various time intervals. (percent protection for 100% mortality with untreated group); format: functional; conditions: route oral; outline: as §2
Candida albicans [16] = assay: In vivo antifungal activity against murine candidosis model after peroral administration with 2.5 mg/kg at various time intervals. (percent protection for 100% mortality with fluconazole-treated group.); format: functional; conditions: route oral; outline: as §2
Mus musculus [17] = assay: In vivo antifungal activity against murine candidosis model after peroral administration with 0.25 mg/kg at various time intervals. (percent protection for 100% mortality with untreated group); format: functional; conditions: route oral; outline: as §2
Mus musculus [18] = assay: In vivo antifungal activity against murine candidosis model after peroral administration with 0.25 mg/kg at various time intervals. (percent protection for 100% mortality with fluconazole-treated group.); format: functional; conditions: route oral; outline: as §2
Mus musculus [19] = assay: The compound was tested in vivo for anti-candida activity in mice model 1(dose: 1 mg/kg, untreated group).; format: functional
Mus musculus [20] = assay: The compound was tested in vivo for anti-candida activity in mice model 1(dose: 1 mg/kg,fluconazole-treated group); format: functional

| Structure (SMILES) | MIC [1] | Protection (Candida albicans [2]) | Protection (Candida albicans [3]) | MIC [4] | Protection (Candida albicans [15]) | Protection (Candida albicans [16]) | further results |
| --- | --- | --- | --- | --- | --- | --- | --- |
| C[C@@H](NC(=O)c1ccc(C(F)(F)F)cc1)[C@](O)(Cn1cncn1)c1ccc(F)cc1F | 4.6 µg/mL (≈ 10.4 µM) | 100% | 100% | 22 µg/mL (≈ 50 µM) | – | – | – |
| C[C@@H]1[C@H](O)[C@@H](C)/C=C/C=C/C=C/C=C/C=C/C=C/C=C/[C@H](O[C@@H]2O[C@H](C)[C@@H](O)[C@H](N)[C@@H]2O)C[C@@H]2O[C@](O)(C[C@@H](O)C[C@@H](O)[C@H](O)CC[C@@H](O)C[C@@H](O)CC(=O)O[C@H]1C)C[C@H](O)[C@H]2C(=O)O [AMPHOTERICIN B] | – | – | – | – | – | – | Log cfu/g (Rattus norvegicus): 0.1 |
| C[C@@H](n1cnc2cc(N(C)C)ccc2c1=O)[C@](O)(Cn1cncn1)c1ccc(F)cc1F | 1.3 µg/mL (≈ 2.95 µM) | – | – | 71 µg/mL (≈ 161 µM) | – | – | Protection (Mus musculus [5]): 0%; Protection (Candida albicans [6]): 0% |
| CCC(C)n1ncn(-c2ccc(N3CCN(c4ccc(OC[C@@H]5CO[C@@](Cn6cncn6)(c6ccc(Cl)cc6Cl)O5)cc4)CC3)cc2)c1=O (stereo not given in full) [ITRACONAZOLE] | 5.2 µg/mL (≈ 7.37 µM) | 0% | 0% | 63 µg/mL (≈ 89.3 µM) | – | – | – |
| CCC(CC)n1ncn(-c2ccc(N3CCN(c4ccc5c(=O)n([C@H](C)[C@](O)(Cn6cncn6)c6ccc(F)cc6F)cnc5c4)CC3)cc2)c1=O | 2.3 µg/mL (≈ 3.24 µM) | – | – | > 80 µg/mL | – | – | Protection (Mus musculus [7]): 0%; Protection (Mus musculus [8]): 20% |
| C[C@@H](n1cnc2cc(I)ccc2c1=O)[C@](O)(Cn1cncn1)c1ccc(F)cc1F | 0.3 µg/mL (≈ 0.573 µM) | – | – | 0.9 µg/mL (≈ 1.72 µM) | – | – | MIC (Candida albicans [9]): < 0.03 µg/mL; Protection (Candida albicans [10]): 0%; Protection (Candida albicans [11]): 100%; half-life [12]: > 48 h |
| C[C@H]([C@](O)(Cn1cncn1)c1ccc(F)cc1F)S(C)(=O)=O [GENACONAZOLE] | 8.7 µg/mL (≈ 26.3 µM) | 100% | 100% | 25 µg/mL (≈ 75.5 µM) | – | – | Protection (Mus musculus [13]): 20%; Protection (Mus musculus [14]): 100% |
| C[C@@H](N1CNc2cc(Cl)ccc2C1=O)[C@](O)(Cn1cncn1)c1ccc(F)cc1F | 0.8 µg/mL (≈ 1.84 µM) | – | – | 2.8 µg/mL (≈ 6.45 µM) | 30% | 0% | – |
| C[C@@H](n1cnc2c(Cl)cccc2c1=O)[C@](O)(Cn1cncn1)c1ccc(F)cc1F | 2.5 µg/mL (≈ 5.79 µM) | – | – | 45 µg/mL (≈ 104 µM) | 0% | 0% | – |
| COc1cc2ncn([C@H](C)[C@](O)(Cn3cncn3)c3ccc(F)cc3F)c(=O)c2cc1OC | 7.6 µg/mL (≈ 16.6 µM) | – | – | 80 µg/mL (≈ 175 µM) | 0% | 0% | – |
| C[C@@H](c1nc(-c2ccc(C#N)cc2)cs1)[C@](O)(Cn1cncn1)c1ccc(F)cc1F [RAVUCONAZOLE] | 0.3 µg/mL (≈ 0.686 µM) | 50% | 0% | 0.8 µg/mL (≈ 1.83 µM) | – | – | Protection (Mus musculus [13]): 0%; Protection (Mus musculus [14]): 20% |
| C[C@@H](NC(=O)c1ccc(Cl)cc1NC=O)[C@](O)(Cn1cncn1)c1ccc(F)cc1F | 0.3 µg/mL (≈ 0.667 µM) | – | – | 0.9 µg/mL (≈ 2 µM) | 0% | 0% | – |
| C[C@@H](n1cnc2cc(Cl)ccc2c1=O)[C@](O)(Cn1cncn1)c1ccccc1F | 0.7 µg/mL (≈ 1.69 µM) | – | – | 1.1 µg/mL (≈ 2.66 µM) | 20% | 0% | – |
| C[C@@H](n1cnc2cc(Cl)ccc2c1=O)[C@@](O)(Cn1cncn1)c1ccc(F)cc1F | > 80 µg/mL | – | – | > 80 µg/mL | – | – | Protection (Mus musculus [17]): 0%; Protection (Mus musculus [18]): 0% |
| C[C@@H](c1ncncc1F)[C@](O)(Cn1cncn1)c1ccc(F)cc1F [VORICONAZOLE] | 0.6 µg/mL (≈ 1.72 µM) | 0% | 0% | 0.5 µg/mL (≈ 1.43 µM) | – | – | Protection (Mus musculus [19]): 20%; Protection (Mus musculus [20]): 0% |
